# Experimental data as given in ChEMBL document CHEMBL1137767, “2-(3-Aryl-2-propenoyl)-3-methylquinoxaline-1,4-dioxides: a novel cluster of tumor-specific cytotoxins which reverse multidrug resistance” (Bioorg Med Chem, 2009).
# Active and inactive are the calls of the source. No cut-off for these calls is given here.
# Columns and labels:
# [1] = Growth inhibition of human Molt4/C8 cells after 3 days; format: functional, cell-based; conditions: MOLT-4, 72 h
# Procedure, shortened: (§1)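 Human CEM and Molt 4/C8 T-lymphocytes were grown for three days with or without serial dilutions of the compound. IC50 is the concentration that inhibits cell growth by 50%.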
# CCRF-CEM [2] = assay: Growth inhibition of human CEM cells after 3 days; format: functional, cell-based; conditions: 72 h; procedure, shortened: as §1
# [3] = target: T1, ATP-dependent translocase ABCB1 (Homo sapiens, UniProt P08183); assay: Reversal of P-glycoprotein-mediated multidrug resistance in human MDR1 gene transfected mouse L5178Y cells assessed as fluorescence activity ratio at 20 uM by rhodamine 123 accumulation assay; format: cell-based
# T1 sequence (P08183 whole entry): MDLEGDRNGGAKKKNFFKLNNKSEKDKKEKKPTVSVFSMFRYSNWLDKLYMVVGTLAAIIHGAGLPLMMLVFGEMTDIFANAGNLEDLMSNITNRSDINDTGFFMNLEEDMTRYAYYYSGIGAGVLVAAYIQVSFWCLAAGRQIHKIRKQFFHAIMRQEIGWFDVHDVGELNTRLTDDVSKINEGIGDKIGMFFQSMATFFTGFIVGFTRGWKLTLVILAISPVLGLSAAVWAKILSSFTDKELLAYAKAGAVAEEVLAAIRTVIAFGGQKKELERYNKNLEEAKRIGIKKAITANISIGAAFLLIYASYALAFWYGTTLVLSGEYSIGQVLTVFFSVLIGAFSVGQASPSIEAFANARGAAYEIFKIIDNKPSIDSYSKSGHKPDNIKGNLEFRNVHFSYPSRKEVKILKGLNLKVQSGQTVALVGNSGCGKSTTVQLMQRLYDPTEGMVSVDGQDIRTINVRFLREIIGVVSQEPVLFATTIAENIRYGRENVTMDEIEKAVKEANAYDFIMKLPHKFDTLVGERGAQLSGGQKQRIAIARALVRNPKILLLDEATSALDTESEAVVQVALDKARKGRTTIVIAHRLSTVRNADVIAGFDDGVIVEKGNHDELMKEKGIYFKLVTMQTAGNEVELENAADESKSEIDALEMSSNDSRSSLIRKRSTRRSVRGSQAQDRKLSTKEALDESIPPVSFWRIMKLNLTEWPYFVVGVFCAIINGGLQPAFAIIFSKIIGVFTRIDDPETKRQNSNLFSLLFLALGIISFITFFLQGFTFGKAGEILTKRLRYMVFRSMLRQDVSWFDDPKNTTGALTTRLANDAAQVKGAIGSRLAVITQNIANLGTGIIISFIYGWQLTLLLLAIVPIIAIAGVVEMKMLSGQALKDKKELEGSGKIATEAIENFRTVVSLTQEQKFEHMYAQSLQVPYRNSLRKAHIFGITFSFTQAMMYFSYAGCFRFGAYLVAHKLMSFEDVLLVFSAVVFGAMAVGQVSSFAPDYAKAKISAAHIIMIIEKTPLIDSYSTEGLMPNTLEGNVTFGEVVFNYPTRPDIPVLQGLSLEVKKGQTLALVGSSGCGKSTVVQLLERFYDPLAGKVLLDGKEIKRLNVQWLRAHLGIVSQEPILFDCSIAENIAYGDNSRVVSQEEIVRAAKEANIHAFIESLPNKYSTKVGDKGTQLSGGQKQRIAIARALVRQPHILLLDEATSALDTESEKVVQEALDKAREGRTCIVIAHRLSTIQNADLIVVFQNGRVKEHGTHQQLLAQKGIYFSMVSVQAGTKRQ
# Procedure, shortened: (§2)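 Murine L-5178Y lymphoma cells transfected with human MDR1 gene (P-gp-overexpressing), alongside parental cells, treated or untreated with compound; rhodamine 123 accumulation measured by fluorescence; FAR = ratio of fluorescence intensity in treated versus untreated cells, values above 1 taken as MDR reversal.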
# [4] = target: T1, ATP-dependent translocase ABCB1; assay: Reversal of P-glycoprotein-mediated multidrug resistance in human MDR1 gene transfected mouse L5178Y cells assessed as fluorescence activity ratio at 200 uM by rhodamine 123 accumulation assay; format: cell-based; procedure, shortened: as §2
# [5] = Cytotoxicity against human HGF cells after 48 hrs; format: cell-based
# [6] = Cytotoxicity against human HPC cells after 48 hrs; format: cell-based
# [7] = Cytotoxicity against human HPLF cells after 48 hrs; format: cell-based
# HL-60 [8] = assay: Cytotoxicity against human HL60 cells after 48 hrs; format: functional; conditions: HL-60, 48 h
# HSC-2 = assay: Cytotoxicity against human HSC2 cells after 48 hrs; format: functional; conditions: HSC-2, 48 h
# HSC-3 = assay: Cytotoxicity against human HSC3 cells after 48 hrs; format: functional; conditions: HSC-3, 48 h
# HSC-4 = assay: Cytotoxicity against human HSC4 cells after 48 hrs; format: functional; conditions: HSC-4, 48 h
# CCRF-CEM [9] = assay: Growth inhibition of human CCRF-CEM cells at 10 uM; format: functional, cell-based
# Procedure, shortened: (§3)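 Human tumor cell line panel (59 lines across leukemia, melanoma, non-small cell lung, colon, CNS, ovarian, renal, prostate, breast) treated at a single 10 uM concentration; growth inhibition recorded per line.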
# HL-60 [10] = assay: Growth inhibition of human HL60 cells at 10 uM; format: functional, cell-based; procedure, shortened: as §3
# K562 = assay: Growth inhibition of human K562 cells at 10 uM; format: functional, cell-based; procedure, shortened: as §3
# RPMI8266 = assay: Growth inhibition of human […] cells at 10 uM; format: functional, cell-based; procedure, shortened: as §3
# A549 = assay: Growth inhibition of human A549 cells at 10 uM; format: functional, cell-based; procedure, shortened: as §3
# EKVX = assay: Growth inhibition of human EKVX cells at 10 uM; format: functional, cell-based; procedure, shortened: as §3
# HOP-92 = assay: Growth inhibition of human HOP92 cells at 10 uM; format: functional, cell-based; procedure, shortened: as §3
# NCI-H23 = assay: Growth inhibition of human NCI-H23 cells at 10 uM; format: functional, cell-based; procedure, shortened: as §3
# NCI-H460 = assay: Growth inhibition of human NCI-H460 cells at 10 uM; format: functional, cell-based; procedure, shortened: as §3
# NCI-H522 = assay: Growth inhibition of human NCI-H522 cells at 10 uM; format: functional, cell-based; procedure, shortened: as §3
# HCC 2998 = assay: Growth inhibition of human HCC2998 cells at 10 uM; format: functional, cell-based; procedure, shortened: as §3
# HCT-116 = assay: Growth inhibition of human HCT116 cells at 10 uM; format: functional, cell-based; procedure, shortened: as §3
# HCT-15 = assay: Growth inhibition of human HCT15 cells at 10 uM; format: functional, cell-based; procedure, shortened: as §3
# SW-620 = assay: Growth inhibition of human SW620 cells at 10 uM; format: functional, cell-based; procedure, shortened: as §3
# SF-295 = assay: Growth inhibition of human SF295 cells at 10 uM; format: functional, cell-based; procedure, shortened: as §3
# SNB-75 = assay: Growth inhibition of human SNB75 cells at 10 uM; format: functional, cell-based; procedure, shortened: as §3
# U-251 = assay: Growth inhibition of human U251 cells at 10 uM; format: functional, cell-based; procedure, shortened: as §3
# LOX IMVI = assay: Growth inhibition of human LOXIMVI cells at 10 uM; format: functional, cell-based; procedure, shortened: as §3
# M14 = assay: Growth inhibition of human M14 cells at 10 uM; format: functional, cell-based; procedure, shortened: as §3
# UACC-62 = assay: Growth inhibition of human UACC62 cells at 10 uM; format: functional, cell-based; procedure, shortened: as §3
# IGROV-1 = assay: Growth inhibition of human IGROV1 cells at 10 uM; format: functional, cell-based; procedure, shortened: as §3
# OVCAR-3 = assay: Growth inhibition of human OVCAR-3 cells at 10 uM; format: functional, cell-based; procedure, shortened: as §3
# OVCAR-4 = assay: Growth inhibition of human OVCAR4 cells at 10 uM; format: functional, cell-based; procedure, shortened: as §3
# OVCAR-8 = assay: Growth inhibition of human OVCAR8 cells at 10 uM; format: functional, cell-based; procedure, shortened: as §3
# A498 = assay: Growth inhibition of human A498 cells at 10 uM; format: functional, cell-based; procedure, shortened: as §3
# CAKI-1 = assay: Growth inhibition of human Caki1 cells at 10 uM; format: functional, cell-based; procedure, shortened: as §3
# RXF 393 = assay: Growth inhibition of human RXF393 cells at 10 uM; format: functional, cell-based; procedure, shortened: as §3
# UO-31 = assay: Growth inhibition of human UO31 cells at 10 uM; format: functional, cell-based; procedure, shortened: as §3
# PC-3 = assay: Growth inhibition of human PC3 cells at 10 uM; format: functional, cell-based; procedure, shortened: as §3
# DU-145 = assay: Growth inhibition of human DU145 cells at 10 uM; format: functional, cell-based; procedure, shortened: as §3
# MCF7 = assay: Growth inhibition of human MCF7 cells at 10 uM; format: functional, cell-based; procedure, shortened: as §3
# NCI/ADR-RES = assay: Growth inhibition of human NCI/ADR-RES cells at 10 uM; format: functional, cell-based; procedure, shortened: as §3
# MDA-MB-468 = assay: Growth inhibition of human MDA-MB-468 cells at 10 uM; format: functional, cell-based; procedure, shortened: as §3
# Hs-578T = assay: Growth inhibition of human Hs 578T cells at 10 uM; format: functional, cell-based; procedure, shortened: as §3
# MDA-MB-435 = assay: Growth inhibition of human MDA-MB-435 cells at 10 uM; format: functional, cell-based; procedure, shortened: as §3
# T47D = assay: Growth inhibition of human T47D cells at 10 uM; format: functional, cell-based; procedure, shortened: as §3
smiles,measurement,setting,value
Cc1c(C(=O)/C=C/c2cccc([N+](=O)[O-])c2)[n+]([O-])c2ccccc2[n+]1[O-],IC50,[1],16.3 µM
same,IC50,CCRF-CEM [2],15.8 µM
same,Ratio,[3],1.89
same,Ratio,[4],3.75
same,CC50 at 48 h,[5],47 µM
same,CC50 at 48 h,[6],46 µM
same,CC50 at 48 h,[7],18 µM
same,CC50,HL-60 [8],62 µM
same,CC50,HSC-2,34 µM
same,CC50,HSC-3,122 µM
same,CC50,HSC-4,54 µM
COc1cc(/C=C/C(=O)c2c(C)[n+]([O-])c3ccccc3[n+]2[O-])cc(OC)c1OC,IC50,[1],5.51 µM
same,IC50,CCRF-CEM [2],5.22 µM
same,Ratio,[3],8.15
same,Ratio,[4],41.9
same,CC50 at 48 h,[5],35 µM
same,CC50 at 48 h,[6],31 µM
same,CC50 at 48 h,[7],33 µM
same,CC50,HL-60 [8],1.9 µM
same,CC50,HSC-2,7.8 µM
same,CC50,HSC-3,6.6 µM
same,CC50,HSC-4,6.5 µM
Cc1c(C(=O)/C=C/c2ccc([N+](=O)[O-])cc2)[n+]([O-])c2ccccc2[n+]1[O-],IC50,[1],261 µM
same,IC50,CCRF-CEM [2],164 µM
same,Ratio,[3],1.28
same,Ratio,[4],2.25
same,CC50 at 48 h,[5],57 µM
same,CC50 at 48 h,[6],> 400 µM
same,CC50 at 48 h,[7],91 µM
same,CC50,HL-60 [8],262 µM
same,CC50,HSC-2,55 µM
same,CC50,HSC-3,> 400 µM
same,CC50,HSC-4,73 µM
Cc1c(C(=O)/C=C/c2ccc(Cl)c(Cl)c2)[n+]([O-])c2ccccc2[n+]1[O-],IC50,[1],10.1 µM
same,IC50,CCRF-CEM [2],15.4 µM
same,Ratio,[3],4.42
same,Ratio,[4],11.9
same,CC50 at 48 h,[5],29 µM
same,CC50 at 48 h,[6],13 µM
same,CC50 at 48 h,[7],5.7 µM
same,CC50,HL-60 [8],27 µM
same,CC50,HSC-2,17 µM
same,CC50,HSC-3,84 µM
same,CC50,HSC-4,15 µM
Cc1c(C(=O)/C=C/c2ccc(F)cc2)[n+]([O-])c2ccccc2[n+]1[O-],IC50,[1],6.4 µM
same,IC50,CCRF-CEM [2],10 µM
same,Ratio,[3],4.81
same,Ratio,[4],25.8
same,CC50 at 48 h,[5],31 µM
same,CC50 at 48 h,[6],48 µM
same,CC50 at 48 h,[7],20 µM
same,CC50,HL-60 [8],4.6 µM
same,CC50,HSC-2,6.2 µM
same,CC50,HSC-3,7.7 µM
same,CC50,HSC-4,8.1 µM
same,growth inhibition (GI),CCRF-CEM [9],Active
same,growth inhibition (GI),HL-60 [10],Active
same,growth inhibition (GI),K562,Active
same,growth inhibition (GI),RPMI8266,Active
same,growth inhibition (GI),A549,Active
same,growth inhibition (GI),EKVX,Active
same,growth inhibition (GI),HOP-92,Active
same,growth inhibition (GI),NCI-H23,Active
same,growth inhibition (GI),NCI-H460,Active
same,growth inhibition (GI),NCI-H522,Active
same,growth inhibition (GI),HCC 2998,Active
same,growth inhibition (GI),HCT-116,Active
same,growth inhibition (GI),HCT-15,Active
same,growth inhibition (GI),SW-620,Active
same,growth inhibition (GI),SF-295,Active
same,growth inhibition (GI),SNB-75,Active
same,growth inhibition (GI),U-251,Active
same,growth inhibition (GI),LOX IMVI,Active
same,growth inhibition (GI),M14,Active
same,growth inhibition (GI),UACC-62,Active
same,growth inhibition (GI),IGROV-1,Active
same,growth inhibition (GI),OVCAR-3,Active
same,growth inhibition (GI),OVCAR-4,Active
same,growth inhibition (GI),OVCAR-8,Active
same,growth inhibition (GI),A498,Active
same,growth inhibition (GI),CAKI-1,Active
same,growth inhibition (GI),RXF 393,Active
same,growth inhibition (GI),UO-31,Active
same,growth inhibition (GI),PC-3,Active
same,growth inhibition (GI),DU-145,Active
same,growth inhibition (GI),MCF7,Active
same,growth inhibition (GI),NCI/ADR-RES,Active
same,growth inhibition (GI),MDA-MB-468,Active
same,growth inhibition (GI),Hs-578T,Active
same,growth inhibition (GI),MDA-MB-435,Active
same,growth inhibition (GI),T47D,Active
Cc1c(C(=O)/C=C/c2ccc3c(c2)OCO3)[n+]([O-])c2ccccc2[n+]1[O-],IC50,[1],24.2 µM
same,IC50,CCRF-CEM [2],28.1 µM
same,Ratio,[3],1.58
same,Ratio,[4],3.67
same,CC50 at 48 h,[5],75 µM
same,CC50 at 48 h,[6],79 µM
same,CC50 at 48 h,[7],72 µM
same,CC50,HL-60 [8],13 µM
same,CC50,HSC-2,23 µM
same,CC50,HSC-3,25 µM
same,CC50,HSC-4,28 µM
